Experiments:
[1] = system: Hepatitis C virus; test: Antiviral activity against Hepatitis C virus containing NS3/4a ps32 sequence by transient cell-base protease activity; format: functional, organism-based, Hepacivirus hominis
How it was run: (§1)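 Transient cell-based phenotype assay of protease activity, using NS3/4A sequences cloned from plasma of HCV-infected patients. EC50s were determined.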

[2] = system: Hepatitis C virus; test: Antiviral activity against Hepatitis C virus containing NS3/A156T protease mutant activity by TaqMan-based assay; format: functional, organism-based, Hepacivirus hominis
How it was run: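 Panel of stable HCV replicon cell lines carrying NS3 protease mutations. Replicon RNA read out by a TaqMan-based assay, and EC50 values determined.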

[3] = system: Hepatitis C virus; test: Antiviral activity against Hepatitis C virus containing NS3/4a ps41 sequence by transient cell-base protease activity; format: functional, organism-based, Hepacivirus hominis; how it was run: as §1
[4] = Cmax in Chimpanzee at 10 mg/kg, po by LC/MS/MS analysis; format: ADME, organism-based, Pan troglodytes; parameters: dose 10 mg/kg, route oral; details: in vivo
How it was run: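 Two HCV-uninfected chimpanzees (about 57 and 52 kg) drank the dose voluntarily in a chocolate milk vehicle (0.67 ml/kg). EDTA plasma was stored at −70°C and quantified by LC/MS/MS after protein precipitation.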

[5] = system: Hepatitis C virus; test: Antiviral activity against Hepatitis C virus containing NS3/F43S protease mutant activity by TaqMan-based assay; format: functional, organism-based, Hepacivirus hominis
[6] = Metabolic stability in dog liver assessed as drug level at 5 mg/kg, po after 24 hrs by LC/MS/MS analysis; format: ADME, organism-based, Canis lupus familiaris; parameters: dose 5 mg/kg, route oral; details: read-out: Drug uptake
How it was run: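 Single oral dose in polyethylene glycol 400 (2.0 ml/kg). A liver biopsy (~200 μl) was taken under sedation and homogenized in 4 volumes of deionized water. Drug was quantified by LC/MS/MS after protein precipitation.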

[7] = system: Hepatitis C virus; test: Antiviral activity against Hepatitis C virus containing NS3/4a ps20 sequence by transient cell-base protease activity; format: functional, organism-based, Hepacivirus hominis; how it was run: as §1
[8] = system: Hepatitis C virus; test: Antiviral activity against Hepatitis C virus genotype 1b infected in […] cell by cell-based HCV replicon assay in presence of 50% normal human serum; format: functional, organism-based, Hepacivirus hominis
How it was run: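 Stable genotype 1b (con1) replicon cell line HB1, assayed in the presence of 50% normal human serum.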

[9] = molecular target: Cathepsin B (Homo sapiens, UniProt P07858); test: Inhibition of human Cathepsin B
[10] = system: Hepatitis C virus; test: Antiviral activity against Hepatitis C virus containing NS3/4a ps33 sequence by transient cell-base protease activity; format: functional, organism-based, Hepacivirus hominis; how it was run: as §1
[11] = molecular target: T1, Cathepsin F (Homo sapiens, UniProt Q9UBX1); test: Inhibition of human Cathepsin F
T1 sequence (Q9UBX1 whole entry): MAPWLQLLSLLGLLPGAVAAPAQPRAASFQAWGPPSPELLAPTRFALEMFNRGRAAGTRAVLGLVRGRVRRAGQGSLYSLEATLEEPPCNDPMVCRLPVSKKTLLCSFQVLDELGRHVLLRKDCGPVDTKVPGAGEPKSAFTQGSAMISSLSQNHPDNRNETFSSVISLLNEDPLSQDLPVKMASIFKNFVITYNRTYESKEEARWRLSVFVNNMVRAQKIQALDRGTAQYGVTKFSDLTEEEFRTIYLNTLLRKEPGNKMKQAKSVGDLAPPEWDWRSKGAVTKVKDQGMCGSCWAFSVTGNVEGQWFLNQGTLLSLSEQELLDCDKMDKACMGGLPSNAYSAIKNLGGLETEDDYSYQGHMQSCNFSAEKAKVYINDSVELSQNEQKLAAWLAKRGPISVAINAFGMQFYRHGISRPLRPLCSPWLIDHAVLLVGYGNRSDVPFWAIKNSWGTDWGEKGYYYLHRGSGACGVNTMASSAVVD

[12] = AUC (0-24 hrs) in dog at 5 mg/kg, po by LC/MS/MS analysis; format: ADME, organism-based, Canis lupus familiaris; parameters: time < 24 hr, dose 5 mg/kg, route oral; details: plasma
How it was run: (§2)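 Dosed orally as a solution in polyethylene glycol 400 (2.0 ml/kg), with n = 3. EDTA plasma was centrifuged off and held at −70°C. Drug levels were determined by LC/MS/MS following protein precipitation.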

[13] = Half life in rhesus monkey at 2 mg/kg, iv by LC/MS/MS analysis; format: ADME, organism-based, Macaca mulatta; parameters: dose 2 mg/kg, route intravenous; details: in vivo
How it was run: (§3)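 Fasted animals received an intravenous bolus in DMSO at 1.0 ml/kg (rat), 0.1 ml/kg (dog) or 0.1 ml/kg (rhesus), with n = 3. Blood was drawn into EDTA tubes, and plasma was separated by centrifugation and stored at −70°C. Drug was quantified by LC/MS/MS after protein precipitation.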

[14] = system: Hepatitis C virus; test: Antiviral activity against Hepatitis C virus genotype 1b infected in […] cell by cell-based HCV replicon assay in presence of 10% fetal bovine serum; format: functional, organism-based, Hepacivirus hominis
How it was run: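 Stable genotype 1b (con1) replicon cell line HB1, assayed in medium with 10% fetal bovine serum.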

[15] = AUC (0-24 hrs) in rhesus monkey at 5 mg/kg, po by LC/MS/MS analysis; format: ADME, organism-based, Macaca mulatta; parameters: time < 24 hr, dose 5 mg/kg, route oral; details: plasma; how it was run: as §2
[16] = AUC (0-24 hrs) in rhesus monkey at 2 mg/kg, iv by LC/MS/MS analysis; format: ADME, organism-based, Macaca mulatta; parameters: time < 24 hr, dose 2 mg/kg, route intravenous; details: plasma; how it was run: as §3
[17] = AUC (0-24 hrs) in rat at 2 mg/kg, iv by LC/MS/MS analysis; format: ADME, organism-based; parameters: time < 24 hr, dose 2 mg/kg, route intravenous; details: plasma; how it was run: as §3
[18] = Plasma clearance in dog at 2 mg/kg, iv by LC/MS/MS analysis; format: ADME, organism-based, Canis lupus familiaris; parameters: dose 2 mg/kg, route intravenous; how it was run: as §3
[19] = Cytotoxicity against […] cells; format: cell-based; details: HB1
[20] = system: Hepatitis C virus; test: Antiviral activity against Hepatitis C virus containing NS3/4a ps40 sequence by transient cell-base protease activity; format: functional, organism-based, Hepacivirus hominis; how it was run: as §1
[21] = system: Hepatitis C virus; test: Antiviral activity against Hepatitis C virus containing NS3/Q41R protease mutant activity by TaqMan-based assay; format: functional, organism-based, Hepacivirus hominis
[22] = Cmax in rhesus monkey at 5 mg/kg, po by LC/MS/MS analysis; format: ADME, organism-based, Macaca mulatta; parameters: dose 5 mg/kg, route oral; details: in vivo; how it was run: as §2
[23] = Metabolic stability in chimpanzee liver assessed as drug level at 10 mg/kg, po after 12 hrs by LC/MS/MS analysis; format: ADME, organism-based, Pan troglodytes; parameters: dose 10 mg/kg, route oral; details: read-out: Drug uptake
How it was run: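 Two uninfected chimpanzees were dosed orally in chocolate milk vehicle (0.67 ml/kg). A liver biopsy (~200 μl) was taken under sedation at the single 12-h time point, homogenized in 4 volumes of deionized water, and analysed by LC/MS/MS after protein precipitation.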

[24] = system: Hepatitis C virus; test: Antiviral activity against Hepatitis C virus containing NS3/4a ps30 sequence by transient cell-base protease activity; format: functional, organism-based, Hepacivirus hominis; how it was run: as §1
[25] = molecular target: Chymotrypsin-like elastase family member 1 (Homo sapiens, UniProt Q9UNI1); test: Inhibition of human Pancreatic elastase 1
[26] = molecular target: T2, Cathepsin L2 (Homo sapiens, UniProt O60911); test: Inhibition of human Cathepsin V
T2 sequence (O60911 whole entry): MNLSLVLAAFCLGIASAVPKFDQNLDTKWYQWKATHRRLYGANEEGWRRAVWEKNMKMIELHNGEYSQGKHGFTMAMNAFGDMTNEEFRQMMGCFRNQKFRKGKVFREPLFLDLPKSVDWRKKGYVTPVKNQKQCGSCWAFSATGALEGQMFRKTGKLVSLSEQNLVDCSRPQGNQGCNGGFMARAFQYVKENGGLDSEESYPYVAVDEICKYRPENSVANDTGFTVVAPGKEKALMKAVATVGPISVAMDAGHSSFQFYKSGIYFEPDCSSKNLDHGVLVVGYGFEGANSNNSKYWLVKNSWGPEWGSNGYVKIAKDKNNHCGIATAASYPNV

[27] = Inhibition of Hepatitis C virus genotype 1a NS3/4A protease activity; parameters: species or system Hepatitis C virus subtype 1a
How it was run: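 Recombinant NS3/4A protease was expressed in and purified from E. coli. Inhibition was measured by a time-resolved, internally quenched fluorescence assay at low enzyme concentration. Kis were reported.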

[28] = system: Hepatitis C virus; test: Antiviral activity against Hepatitis C virus containing NS3/4a H77 sequence by transient cell-base protease activity; format: functional, organism-based, Hepacivirus hominis

Sequence of Chymotrypsin-like elastase family member 1 (Q9UNI1 whole entry): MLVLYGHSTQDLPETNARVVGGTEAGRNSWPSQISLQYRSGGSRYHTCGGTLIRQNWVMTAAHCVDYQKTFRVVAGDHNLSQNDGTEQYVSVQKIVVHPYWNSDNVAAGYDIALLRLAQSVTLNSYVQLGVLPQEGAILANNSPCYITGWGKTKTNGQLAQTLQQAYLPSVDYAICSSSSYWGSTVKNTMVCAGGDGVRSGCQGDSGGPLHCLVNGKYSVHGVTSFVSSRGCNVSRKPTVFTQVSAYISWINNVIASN

Compound: CC[C@@H]1C[C@]1(NC(=O)[C@@H]1C[C@@H]2CN1C(=O)[C@H](C(C)(C)C)NC(=O)OCC(C)(C)CCCCc1cccc3c1CN(C3)C(=O)O2)C(=O)NS(=O)(=O)C1CC1 [VANIPREVIR]
- EC50 [1]: 3.8 nM
- EC50 [2]: 200 nM
- EC50 [3]: 19 nM
- Cmax [4]: 900 nM
- EC50 [5]: 7.8 nM
- concentration at 24 h [6]: 600 nM
- EC50 [7]: 2.9 nM
- EC50 [8]: 13 nM
- IC50 [9]: > 10000 nM
- EC50 [10]: 9.5 nM
- IC50 [11]: > 10000 nM
- AUC(0-t) at 24 h [12]: 1.2 µM·h
- half-life [13]: 1.3 h
- EC50 [14]: 5 nM
- AUC(0-t) at 24 h [15]: 0.05 µM·h
- AUC(0-t) at 24 h [16]: 2.5 µM·h
- AUC(0-t) at 24 h [17]: 0.6 µM·h
- clearance [18]: 11 mL/min/kg
- EC50 [19]: > 50000 nM
- EC50 [20]: 2.9 nM
- EC50 [21]: 5.2 nM
- Cmax [22]: 10 nM
- concentration at 12 h [23]: 31000 nM
- EC50 [24]: 27 nM
- IC50 [25]: > 10000 nM
- IC50 [26]: > 10000 nM
- Ki [27]: 0.07 nM
- EC50 [28]: 4.5 nM

Reference: ChEMBL document CHEMBL1240347, “MK-7009, a potent and selective inhibitor of hepatitis C virus NS3/4A protease” (Antimicrob Agents Chemother, 2010)
